The source of these data is ChEMBL document CHEMBL1145781, “Synthesis and structure-activity relationships of 5-amino-6-fluoro-1-[(1R,2S)-2-fluorocyclopropan-1-yl]-8-methylquinolonecarboxylic acid antibacterials having fluorinated 7-[(3R)-3-(1-aminocyclopropan-1-yl)pyrrolidin-1-yl] substituents” (J Med Chem, 2003).

Converted amounts (≈) assume the structure as drawn. A value given as a limit tells only on which side of the number the result lay.

As a reminder, the MIC50 is the lowest concentration that inhibits either 50% of growth or 50% of the strains tested, depending on the study. Read a high MIC50 as weaker potency. One may read the MIC90 as an inhibitory concentration at the 90% level, which refers to growth in some studies and to a panel of isolates in others. Lower therefore signals greater potency. Broadly, the MIC is the smallest concentration in the dilution series that meets the test's criterion for growth inhibition. The low end stands for inhibition by little substance, the high end for a need for much substance. As a reminder, the solubility is how much of the substance goes into solution per volume. Read a low solubility as a poorly soluble substance.

In data set [1] the test system is Streptococcus pneumoniae. In words: Antibacterial activity was determined against clinically isolated penicillin resistant Streptococcus pneumoniae (PRSP) strains (50 strains). In kind it is functional.
In data set [2] the test system is Enterococcus sp. In words: Antibacterial activity was determined against clinically isolated vancomycin-B resistant enterococci (VRE) strains (10 strains). Format: functional.
Data set [3] concerns Staphylococcus aureus. Briefly: Antibacterial activity was determined against clinically isolated Levofloxacin-methicillin resistant Staphylococcus aureus (LVFX-r MRSA) strains (74 strains). Format: functional.
For data set [4], the system named is Enterococcus sp. In words: Antibacterial activity was determined against clinically isolated vancomycin-A resistant enterococci (VRE) strains (33 strains). Format: functional.
In data set [5] the test system is Klebsiella pneumoniae. Briefly: Antibacterial activity was determined against Klebsiella pneumoniae type II strain after incubation at 37 degrees C for 18 h. In kind it is functional.
Data set [6] concerns Streptococcus pneumoniae. Briefly: Antibacterial activity was determined against Streptococcus pneumoniae J-24 strain after incubation at 37 degrees C for 18 h. Format: functional.
Data set [7] in a line: Mortality was determined after 50 mg/kg dose administered intravenously to 5-week old male mice at a speed of 0.2 mL/min counted on day 7 for total 5 mice. In kind it is ADME, organism-based. Further details: dose 50 mg/kg, route intravenous. As to conditions: mouse, in vivo, iv. Summed up:
(§1)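 Male Slc:ddY mice, 5 weeks old. Compound dissolved in 0.1 N NaOH in saline at varied concentrations and given as a single IV injection at 0.2 mL/min, total volume 10 mL/kg body weight. Deaths counted on day 7 and reported as dead/tested.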

The subject of data set [8] is Staphylococcus aureus. Briefly: Antibacterial activity was determined against Staphylococcus aureus FDA 209-P strain after incubation at 37 degrees C for 18 h. In kind it is functional.
Data set [9] relates to Enterococcus faecalis. In words: Antibacterial activity was determined against Enterococcus faecalis ATCC 19433 strain after incubation at 37 degrees C for 18 h. Format: functional. As to conditions: ATCC 19433, 18 h.
Data set [10] concerns Escherichia coli. In words: Antibacterial activity was determined against Escherichia coli NIHJ strain after incubation at 37 degrees C for 18 h. Format: functional.
Data set [11] in a line: Mortality was determined after 100 mg/kg dose administered intravenously to 5-week old male mice at a speed of 0.2 mL/min counted on day 7 for total 2 mice. In kind it is ADME, organism-based. Further details: dose 100 mg/kg, route intravenous. As to conditions: mouse, in vivo, iv. In outline: as §1
The nature of data set [12]: Mortality was determined after 150 mg/kg dose administered intravenously to 5-week old male mice at a speed of 0.2 mL/min counted on day 7 for total 2 mice. In kind it is ADME, organism-based. Further details: dose 150 mg/kg, route intravenous. As to conditions: mouse, in vivo, iv. Summed up:
as §1

For data set [13], the system named is Streptococcus pyogenes. In words: Antibacterial activity was determined against Streptococcus pyogenes G-36 strain after incubation at 37 degrees C for 18 h. In kind it is functional.
The test system of data set [14] is Staphylococcus epidermidis. In words: Antibacterial activity was determined against Staphylococcus epidermis 56500 strain after incubation at 37 degrees C for 18 h. In kind it is functional.
In data set [15] the test system is Pseudomonas aeruginosa. Briefly: Antibacterial activity was determined against Pseudomonas aeruginosa PAO1 strain after incubation at 37 degrees C for 18 h. Format: functional.
In data set [16] the test system is Streptococcus mitis. Briefly: Antibacterial activity was determined against Streptococcus mitis IID685 strain after incubation at 37 degrees C for 18 h. Format: functional.
Data set [17] in a line: Solubility was determined in water. Format: physicochemical.
A short description of data set [18]: Mortality was determined after 50 mg/kg dose administered intravenously to 5-week old male mice at a speed of 0.2 mL/min counted on day 7 for total 2 mice. Format: ADME, organism-based. Set-up: dose 50 mg/kg, route intravenous. Conditions: mouse, in vivo, iv. Summed up: as §1

`CC(=O)N[C@@H]1[C@H](Oc2c3cc4cc2Oc2ccc(cc2Cl)[C@@H](O[C@@H]2O[C@@H](CO)[C@@H](O)[C@H](O)[C@@H]2NC(C)=O)[C@@H]2NC(=O)[C@H](NC(=O)[C@@H]4NC(=O)[C@H]4NC(=O)[C@@H](Cc5ccc(c(Cl)c5)O3)NC(=O)[C@H](N)c3ccc(O)c(c3)Oc3cc(O)cc4c3)c3ccc(O)c(c3)-c3c(O[C@H]4O[C@H](CO)[C@@H](O)[C@@H](O)[C@@H]4O)cc(O)cc3[C@@H](C(=O)O)NC2=O)O[C@@H](CO)[C@@H](O)[C@@H]1O`: the MIC50 in data set [1] amounted to 0.25 µg/mL (≈ 0.141 µM); in data set [2] it was 1 µg/mL (≈ 0.566 µM); in data set [3] it was 0.5 µg/mL (≈ 0.283 µM); in data set [4] it was 32 µg/mL (≈ 18.1 µM). In addition, the MIC90 in data set [1] was found to be 0.5 µg/mL (≈ 0.283 µM); in [2] it was 2 µg/mL (≈ 1.13 µM); in data set [3], 1 µg/mL (≈ 0.566 µM); in data set [4], 64 µg/mL (≈ 36.2 µM).
As to `Cc1c(N2C[C@H](F)[C@@H](C3(N)CC3)C2)c(F)c(N)c2c(=O)c(C(=O)O)cn([C@@H]3C[C@@H]3F)c12`, the MIC in [5] was 0.013 µg/mL (≈ 0.0298 µM); in [6] it was at most 0.003 µg/mL; in data set [8], at most 0.003 µg/mL; in [9] it was 0.013 µg/mL (≈ 0.0298 µM); in data set [10], at most 0.003 µg/mL; in data set [13] it was at most 0.003 µg/mL. Also, the MIC was at most 0.003 µg/mL in data set [14], 0.2 µg/mL (≈ 0.458 µM) in [15] and at most 0.003 µg/mL in data set [16]. Besides, the Dead is 0 in data set [7], 2 in data set [11] and 2 in data set [12].
For `Cc1c(N2CC[C@@H](CN)C2)c(F)c(N)c2c(=O)c(C(=O)O)cn(C3C[C@@H]3F)c12` (single isomer, unassigned), in [17], the concentration in solution (solubility) was 404 µg/mL (≈ 1030 µM). For the same molecule, the MIC was 0.1 µg/mL (≈ 0.255 µM) in data set [5]; 0.013 µg/mL (≈ 0.0331 µM) in data set [6]; at most 0.003 µg/mL in data set [8]; 0.025 µg/mL (≈ 0.0637 µM) in [9]; 0.013 µg/mL (≈ 0.0331 µM) in data set [10]; 0.013 µg/mL (≈ 0.0331 µM) in data set [13]. In addition, the MIC in data set [14] stood at 0.006 µg/mL (≈ 0.0153 µM); in [15], 0.1 µg/mL (≈ 0.255 µM); in data set [16], 0.006 µg/mL (≈ 0.0153 µM). In addition, the Dead in data set [18], in [11] and in [12] was 2 each time.
As for `CC(=O)NCC1CN(c2ccc(N3CCOCC3)c(F)c2)C(=O)O1` (single isomer, unassigned) [LINEZOLID], the MIC50 in [1] was determined as 0.5 µg/mL (≈ 1.48 µM); in [2], 2 µg/mL (≈ 5.93 µM); in [3] it was 2 µg/mL (≈ 5.93 µM); in data set [4] it was 2 µg/mL (≈ 5.93 µM). Further, the MIC90 in data set [1] was determined as 0.5 µg/mL (≈ 1.48 µM); in data set [2], 2 µg/mL (≈ 5.93 µM); in [3], 2 µg/mL (≈ 5.93 µM); in data set [4], 2 µg/mL (≈ 5.93 µM).
As to `NCC[C@H](O)C(=O)N[C@@H]1C[C@H](N)[C@@H](O[C@H]2O[C@H](CN)CC[C@H]2N)[C@H](O)[C@H]1O[C@H]1O[C@H](CO)[C@@H](O)[C@H](N)[C@H]1O` [ARBEKACIN], the MIC50 is 16 µg/mL (≈ 29 µM) in data set [1], 32 µg/mL (≈ 57.9 µM) in data set [2], 8 µg/mL (≈ 14.5 µM) in data set [3] and 16 µg/mL (≈ 29 µM) in data set [4]. The MIC90 in [1] is 32 µg/mL (≈ 57.9 µM); in [2], above 128 µg/mL; in data set [3], 32 µg/mL (≈ 57.9 µM); in data set [4], 64 µg/mL (≈ 116 µM).
Turning to `O=C(O)c1cn(C2CC2)c2cc(N3CCNCC3)c(F)cc2c1=O` [CIPROFLOXACIN], the MIC in data set [5] is 0.025 µg/mL (≈ 0.0754 µM); in data set [6], 0.39 µg/mL (≈ 1.18 µM); in data set [8], 0.05 µg/mL (≈ 0.151 µM); in [9] it was 0.78 µg/mL (≈ 2.35 µM); in data set [10], at most 0.003 µg/mL; in [13], 1.56 µg/mL (≈ 4.71 µM). Moreover, the MIC in data set [14] was 0.2 µg/mL (≈ 0.604 µM); in [15] it was 0.05 µg/mL (≈ 0.151 µM); in data set [16] it was 0.78 µg/mL (≈ 2.35 µM).
Turning to `COc1c(N2CCNC(C)C2)c(F)cc2c(=O)c(C(=O)O)cn(C3CC3)c12` (stereo not given) [GATIFLOXACIN], the MIC is 0.05 µg/mL (≈ 0.133 µM) in data set [5]; 0.2 µg/mL (≈ 0.533 µM) in [6]; 0.05 µg/mL (≈ 0.133 µM) in [8]; 0.39 µg/mL (≈ 1.04 µM) in data set [9]; 0.006 µg/mL (≈ 0.016 µM) in data set [10]; 0.39 µg/mL (≈ 1.04 µM) in data set [13]. The values for the MIC in data set [14], in data set [15] and in data set [16] were 0.2 µg/mL (≈ 0.533 µM), 0.39 µg/mL (≈ 1.04 µM) and 0.2 µg/mL (≈ 0.533 µM), respectively. Moreover, the MIC50 is 0.25 µg/mL (≈ 0.666 µM) in data set [1], 2 µg/mL (≈ 5.33 µM) in [2], 4 µg/mL (≈ 10.7 µM) in data set [3] and 16 µg/mL (≈ 42.6 µM) in [4]. For the same molecule, the MIC90 came to 0.25 µg/mL (≈ 0.666 µM) in data set [1], 16 µg/mL (≈ 42.6 µM) in data set [2], 32 µg/mL (≈ 85.2 µM) in [3] and 32 µg/mL (≈ 85.2 µM) in data set [4].
